Source: ChEMBL document CHEMBL4359856, “Strategies to develop selective CB2 receptor agonists from indole carboxamide synthetic cannabinoids” (Eur J Med Chem, 2019)

Tests used:
Cannabinoid receptor 1 [1] = biological target: T1, Cannabinoid receptor 1 (Homo sapiens, UniProt P21554); assay: Agonist activity at human CB1 receptor expressed in AtT-20 cells measured every 2 secs for 2 mins by FLIPR assay; format: cell-based
In short: (§1)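 After vehicle subtraction, the change was taken as % of baseline. The final DMSO concentration was ≤0.1%. EC50 came from four-parameter concentration–response fits. Each experiment was run in duplicate, with at least three independent experiments; values are mean ± SEM.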

Cannabinoid receptor 1 [2] = biological target: T1, Cannabinoid receptor 1; assay: Agonist activity at human CB1 receptor expressed in AtT-20 cells at 1 uM measured every 2 secs for 2 mins by FLIPR assay relative to control; format: cell-based; in short: as §1
Cannabinoid receptor 2 [3] = biological target: T2, Cannabinoid receptor 2 (Homo sapiens, UniProt P34972); assay: Agonist activity at human CB2 receptor expressed in AtT-20 cells measured every 2 secs for 2 mins by FLIPR assay; format: cell-based; in short: as §1
T2 sequence (P34972 whole entry): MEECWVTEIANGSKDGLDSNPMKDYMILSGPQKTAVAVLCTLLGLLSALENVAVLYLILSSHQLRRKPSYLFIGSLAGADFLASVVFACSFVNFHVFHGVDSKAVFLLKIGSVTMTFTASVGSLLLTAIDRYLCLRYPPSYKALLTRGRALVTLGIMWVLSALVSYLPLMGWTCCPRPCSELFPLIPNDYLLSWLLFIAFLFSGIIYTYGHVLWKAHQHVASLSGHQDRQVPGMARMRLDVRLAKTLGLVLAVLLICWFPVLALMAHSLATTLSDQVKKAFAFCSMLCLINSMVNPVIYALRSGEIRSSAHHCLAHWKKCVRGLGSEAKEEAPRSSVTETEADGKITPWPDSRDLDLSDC

Cannabinoid receptor 2 [4] = biological target: T2, Cannabinoid receptor 2; assay: Agonist activity at human CB2 receptor expressed in AtT-20 cells at 1 uM measured every 2 secs for 2 mins by FLIPR assay relative to control; format: cell-based
In short: as §1, with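 “In AtT-20 cells stably expressing human CB1 or CB2, membrane-potential dye fluorescence (530/565 nm) was recorded at 37 °C. After” for “After”, “fits. […]” for “fits.”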

Cannabinoid receptor 1 [5] = biological target: T1, Cannabinoid receptor 1; assay: Agonist activity at human CB1 receptor expressed in AtT-20 cells at 10 uM measured every 2 secs for 2 mins by FLIPR assay relative to control; format: cell-based; conditions: read-out: Activity
Cannabinoid receptor 2 [6] = biological target: T2, Cannabinoid receptor 2; assay: Agonist activity at human CB2 receptor expressed in AtT-20 cells at 10 uM measured every 2 secs for 2 mins by FLIPR assay relative to control; format: cell-based
[7] = Selectivity index, ratio of EC50 for human CB1 receptor expressed in AtT-20 cells to EC50 for human CB2 receptor expressed in AtT-20 cells

T1 sequence (P21554 whole entry): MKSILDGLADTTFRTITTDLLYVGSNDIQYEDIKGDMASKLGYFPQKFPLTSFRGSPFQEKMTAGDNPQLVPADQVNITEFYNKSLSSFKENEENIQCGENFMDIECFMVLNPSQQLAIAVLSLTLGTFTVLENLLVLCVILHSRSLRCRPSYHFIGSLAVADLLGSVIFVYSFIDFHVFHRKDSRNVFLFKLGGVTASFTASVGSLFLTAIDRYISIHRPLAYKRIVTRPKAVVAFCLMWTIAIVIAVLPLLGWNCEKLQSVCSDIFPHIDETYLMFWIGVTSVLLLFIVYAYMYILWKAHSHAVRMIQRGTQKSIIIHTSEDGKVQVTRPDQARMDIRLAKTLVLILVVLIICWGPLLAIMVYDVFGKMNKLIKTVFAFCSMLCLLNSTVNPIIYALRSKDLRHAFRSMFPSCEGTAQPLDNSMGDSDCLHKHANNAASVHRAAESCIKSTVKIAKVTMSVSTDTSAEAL

Which results are given for `CCCCCn1cc(C(=O)N[C@H](C(=O)OC)C(C)C)c2cccnc21`?
EC50 (Cannabinoid receptor 1 [1]): 56 nM; Emax at 1 µM (Cannabinoid receptor 1 [2]): 97%; EC50 (Cannabinoid receptor 2 [3]): 15 nM; Emax (Cannabinoid receptor 2 [4]): 98%

With `COC(=O)[C@@H](NC(=O)c1cn(CCCCCO)c2ncccc12)C(C)(C)C` as the compound, how does the EC50 (Cannabinoid receptor 1 [1]) read?
The EC50 was 234 nM.

And the Emax at 1 µM (Cannabinoid receptor 1 [2])?
Its Emax at 1 µM is 99%.

And the EC50 (Cannabinoid receptor 2 [3])?
The EC50 was 19 nM.

And the Emax (Cannabinoid receptor 2 [4])?
The Emax was 96%.

What does the source list for `CC(C)(C)[C@H](NC(=O)c1cn(CCCCCO)c2ncccc12)C(N)=O`?
EC50 (Cannabinoid receptor 1 [1]): 491 nM; Emax at 1 µM (Cannabinoid receptor 1 [2]): 98%; EC50 (Cannabinoid receptor 2 [3]): 50 nM; Emax (Cannabinoid receptor 2 [4]): 96%

Which results are given for `COC(=O)[C@@H](NC(=O)c1cc2ccccc2n1CCCCCO)C(C)(C)C`?
activity at 10 µM (Cannabinoid receptor 1 [5]): < 50%; Activity (Cannabinoid receptor 2 [6]): < 50%

For `CC(C)(C)[C@H](NC(=O)c1cc2ccccc2n1CCCCCO)C(N)=O`, which activity at 10 µM (Cannabinoid receptor 1 [5]) is on record?
Its activity at 10 µM is less than 50%.

For `CCCCCn1cc(C(=O)N[C@H](C(=O)OC)C(C)(C)C)c2cccnc21`, which EC50 (Cannabinoid receptor 1 [1]) is on record?
Its EC50 is 1.7 nM.

What about the Emax at 1 µM (Cannabinoid receptor 1 [2]) of the same compound?
Its Emax at 1 µM is 103%.

And the EC50 (Cannabinoid receptor 2 [3])?
The EC50 was 4.3 nM.

And the Emax (Cannabinoid receptor 2 [4])?
The Emax was 102%.

With `CCCCCn1c(C(=O)NC23CC4CC(CC(C4)C2)C3)cc2ccccc21` as the compound, how does the activity at 10 µM (Cannabinoid receptor 1 [5]) read?
Its activity at 10 µM is less than 50%.

With `CCCCCn1cccc2c(C(=O)NC34CC5CC(CC(C5)C3)C4)cnc1-2` as the compound, how does the activity at 10 µM (Cannabinoid receptor 1 [5]) read?
Its activity at 10 µM is less than 50%.

And the Activity (Cannabinoid receptor 2 [6])?
Its Activity is less than 50%.

Which EC50 (Cannabinoid receptor 1 [1]) does the source give for `CCCCCn1cc(C(=O)N[C@H](C(N)=O)C(C)(C)C)c2cccnc21` here?
Its EC50 is 4 nM.

And the Emax at 1 µM (Cannabinoid receptor 1 [2])?
Its Emax at 1 µM is 110%.

And the EC50 (Cannabinoid receptor 2 [3])?
Its EC50 is 5 nM.

What about the Emax (Cannabinoid receptor 2 [4]) of the same compound?
The Emax was 94%.

For `CCCCCn1cc(C(=O)N[C@H](C(N)=O)C(C)C)c2cccnc21`, which EC50 (Cannabinoid receptor 1 [1]) is on record?
The EC50 was 121 nM.

What about the Emax at 1 µM (Cannabinoid receptor 1 [2]) of the same compound?
Its Emax at 1 µM is 117%.

And the EC50 (Cannabinoid receptor 2 [3])?
The EC50 was 58 nM.

What about the Emax (Cannabinoid receptor 2 [4]) of the same compound?
Its Emax is 103%.

With `CCCCCn1c(C(=O)N[C@H](C(N)=O)C(C)(C)C)cc2ccccc21` as the compound, how does the EC50 (Cannabinoid receptor 1 [1]) read?
The EC50 was greater than 10000 nM.

And the activity at 10 µM (Cannabinoid receptor 1 [5])?
The activity at 10 µM was less than 50%.

And the EC50 (Cannabinoid receptor 2 [3])?
Its EC50 is 189 nM.

What about the Emax (Cannabinoid receptor 2 [4]) of the same compound?
The Emax was 73%.

What does the source list for `O=C(NC12CC3CC(CC(C3)C1)C2)c1cn(CCCCCO)c2ncccc12`?
EC50 (Cannabinoid receptor 1 [1]): > 10000 nM; activity at 10 µM (Cannabinoid receptor 1 [5]): < 50%; EC50 (Cannabinoid receptor 2 [3]): 49 nM; Emax (Cannabinoid receptor 2 [4]): 93%

Which activity at 10 µM (Cannabinoid receptor 1 [5]) does the source give for `CCCCCn1c(C(=O)NC23CC4CC(CC(C4)C2)C3)cc2cccnc21` here?
The activity at 10 µM was less than 50%.

And the Activity (Cannabinoid receptor 2 [6])?
The Activity was less than 50%.

For `CCCCCn1cc(C(=O)NC23CC4CC(CC(C4)C2)C3)c2cccnc21`, which EC50 (Cannabinoid receptor 1 [1]) is on record?
The EC50 was 152 nM.

And the Emax at 1 µM (Cannabinoid receptor 1 [2])?
Its Emax at 1 µM is 75%.

What about the EC50 (Cannabinoid receptor 2 [3]) of the same compound?
Its EC50 is 43 nM.

And the Emax (Cannabinoid receptor 2 [4])?
Its Emax is 101%.

And the “Ratio EC50” value [7]?
The value was 3.5.

Which Emax (Cannabinoid receptor 2 [4]) does the source give for `CCCCCCC(C)(C)c1ccc([C@@H]2C[C@H](O)CC[C@H]2CCCO)c(O)c1` here?
The Emax was 106%.

For `CCCCCn1nc(C(=O)NC23CC4CC(CC(C4)C2)C3)c2cccnc21`, which EC50 (Cannabinoid receptor 1 [1]) is on record?
The EC50 was 824 nM.

And the Emax at 1 µM (Cannabinoid receptor 1 [2])?
The Emax at 1 µM was 97%.

And the EC50 (Cannabinoid receptor 2 [3])?
Its EC50 is 122 nM.

What about the Emax (Cannabinoid receptor 2 [4]) of the same compound?
The Emax was 104%.

What about the “Ratio EC50” value [7] of the same compound?
Its value is 7.

With `CC(C)(NC(=O)c1cc2ccccc2n1CCCCCO)c1ccccc1` as the compound, how does the activity at 10 µM (Cannabinoid receptor 1 [5]) read?
The activity at 10 µM was less than 50%.

And the EC50 (Cannabinoid receptor 2 [3])?
Its EC50 is 217 nM.

What about the Emax (Cannabinoid receptor 2 [4]) of the same compound?
The Emax was 88%.

With `CCCCCn1c(C(=O)N[C@H](C(=O)OC)C(C)C)cc2ccccc21` as the compound, how does the activity at 10 µM (Cannabinoid receptor 1 [5]) read?
The activity at 10 µM was less than 50%.

What about the EC50 (Cannabinoid receptor 2 [3]) of the same compound?
The EC50 was 713 nM.

And the Emax (Cannabinoid receptor 2 [4])?
The Emax was 74%.

Which activity at 10 µM (Cannabinoid receptor 1 [5]) does the source give for `CCCCCn1c(C(=O)N[C@H](C(=O)OC)C(C)(C)C)cc2ccccc21` here?
The activity at 10 µM was less than 50%.

For `CCCCCn1c(C(=O)NC(C)(C)c2ccccc2)cc2ccccc21`, which activity at 10 µM (Cannabinoid receptor 1 [5]) is on record?
The activity at 10 µM was less than 50%.

Which results are given for `CCCCCn1cc(C(=O)NC23CC4CC(CC(C4)C2)C3)c2ccccc21`?
EC50 (Cannabinoid receptor 1 [1]): 74 nM; Emax at 1 µM (Cannabinoid receptor 1 [2]): 108%; EC50 (Cannabinoid receptor 2 [3]): 96 nM; Emax (Cannabinoid receptor 2 [4]): 85%

Which activity at 10 µM (Cannabinoid receptor 1 [5]) does the source give for `CC(C)(C)[C@H](NC(=O)c1cc2ccccc2n1CCCCC(F)F)C(N)=O` here?
Its activity at 10 µM is less than 50%.

What about the EC50 (Cannabinoid receptor 2 [3]) of the same compound?
The EC50 was 5460 nM.

What about the Emax (Cannabinoid receptor 2 [4]) of the same compound?
The Emax was 128%.

Which activity at 10 µM (Cannabinoid receptor 1 [5]) does the source give for `COC(=O)[C@@H](NC(=O)c1cc2ccccc2n1CCCCCO)C(C)C` here?
The activity at 10 µM was less than 50%.

What about the Activity (Cannabinoid receptor 2 [6]) of the same compound?
The Activity was less than 50%.

With `CCCCCn1c(C(=O)N[C@H](C(N)=O)C(C)C)cc2ccccc21` as the compound, how does the activity at 10 µM (Cannabinoid receptor 1 [5]) read?
Its activity at 10 µM is less than 50%.

And the EC50 (Cannabinoid receptor 2 [3])?
Its EC50 is 741 nM.

And the Emax (Cannabinoid receptor 2 [4])?
The Emax was 74%.

Which EC50 (Cannabinoid receptor 1 [1]) does the source give for `CC(C)(NC(=O)c1cn(CCCCCO)c2ncccc12)c1ccccc1` here?
Its EC50 is 466 nM.

And the Emax at 1 µM (Cannabinoid receptor 1 [2])?
The Emax at 1 µM was 110%.

And the EC50 (Cannabinoid receptor 2 [3])?
The EC50 was 152 nM.

And the Emax (Cannabinoid receptor 2 [4])?
The Emax was 95%.

Which results are given for `CCCCCn1cc(C(=O)NC(C)(C)c2ccccc2)c2cccnc21`?
EC50 (Cannabinoid receptor 1 [1]): 35 nM; Emax at 1 µM (Cannabinoid receptor 1 [2]): 106%; EC50 (Cannabinoid receptor 2 [3]): 104 nM; Emax (Cannabinoid receptor 2 [4]): 96%

With `CC(C)[C@H](NC(=O)c1cc2ccccc2n1CCCCCO)C(N)=O` as the compound, how does the activity at 10 µM (Cannabinoid receptor 1 [5]) read?
Its activity at 10 µM is less than 50%.

What about the Activity (Cannabinoid receptor 2 [6]) of the same compound?
Its Activity is less than 50%.
